The test system of one assay is HeLa. Nature of the assay: Antiproliferative activity against human HeLa cells after 48 hrs incubation by SRB assay. It is filed as functional. The essentials:
(§1)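 Cells kept in RPMI 1640 with 5% heat-inactivated FCS and 2 mM L-glutamine at 37 °C, 5% CO2. Plated at 10 000 (HBL-100, HeLa, SW1573), 15 000 (T-47D) or 20 000 (WiDr) cells/well. Dosing began day 1, in triplicate, over 1–100 range. DMSO stocks at 400× final top concentration; vehicle control 0.25% DMSO. Exposure 48 h, then TCA fixation 60 min at 4 °C. SRB read-out at 492 nm, background-corrected; GI50 from dose–response.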
In general terms: Sulforhodamine B stains cellular protein and so reports cell mass.

The next assay concerns T47D. In words: Antiproliferative activity against human T47D cells after 48 hrs incubation by SRB assay. It is filed as functional. The essentials: as §1
The subject of a further assay is WiDr. In words: Antiproliferative activity against human WiDr cells after 48 hrs incubation by SRB assay. It is filed as functional. The essentials: as §1
Another assay has as its system SW1573. Nature of the assay: Antiproliferative activity against human SW1573 cells after 48 hrs incubation by SRB assay. It is filed as functional. To be noted: SW1573, 48 h. The essentials: as §1
A short description of assay [1]: Antiproliferative activity against human HBL100 cells after 48 hrs incubation by SRB assay. It is filed as functional. To be noted: HBL-100, 48 h. The essentials: as §1
In assay [2] the target is Casein kinase II subunit alpha' (Homo sapiens) (UniProt P19784). Nature of the assay: Inhibition of human Casein kinase 2 alpha prime polypeptide assessed as residual activity at 10 uM relative to control. The essentials:
(§2)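 KINOMEscan active-site-directed competition binding run against a 456-kinase panel (scanMAX), each compound at a single 10 µM concentration. Binding reported as percent of control, with DMSO set to 100%Ctrl and a positive control set to 0%Ctrl. Hit cut-off is 35%Ctrl.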

For assay [3], the target named is Casein kinase I isoform gamma-1 (Homo sapiens) (UniProt Q9HCP0). In words: Inhibition of human Casein kinase 1 gamma 1 assessed as residual activity at 10 uM relative to control. The essentials:
as §2

In assay [4] the target is Casein kinase I isoform alpha (Homo sapiens) (UniProt P48729). Nature of the assay: Inhibition of human Casein kinase 1 alpha 1 assessed as residual activity at 10 uM relative to control. The essentials:
as §2

The target in assay [5] is Casein kinase II subunit alpha (Homo sapiens) (UniProt P68400). In words: Inhibition of human Casein kinase 2 alpha 1 polypeptide assessed as residual activity at 10 uM relative to control. The essentials:
as §2

The target of assay [6] is Casein kinase I isoform delta (Homo sapiens) (UniProt P48730). In words: Inhibition of human Casein kinase 1 delta assessed as residual activity at 10 uM relative to control. The essentials: as §2
Sequence of Casein kinase I isoform delta (Homo sapiens) (P48730 whole entry, looked up, canonical isoform): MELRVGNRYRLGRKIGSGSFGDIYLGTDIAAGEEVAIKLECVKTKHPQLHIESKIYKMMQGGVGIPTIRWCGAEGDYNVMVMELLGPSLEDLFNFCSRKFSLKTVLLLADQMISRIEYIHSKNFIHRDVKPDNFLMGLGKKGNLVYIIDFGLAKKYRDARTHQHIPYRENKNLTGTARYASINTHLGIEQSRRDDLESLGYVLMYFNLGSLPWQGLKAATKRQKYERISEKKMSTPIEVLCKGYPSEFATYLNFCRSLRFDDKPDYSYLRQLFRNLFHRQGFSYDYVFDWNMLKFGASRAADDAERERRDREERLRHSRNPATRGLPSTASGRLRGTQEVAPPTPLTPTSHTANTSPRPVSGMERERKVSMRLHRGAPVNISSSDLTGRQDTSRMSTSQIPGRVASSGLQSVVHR
The target in assay [7] is Casein kinase I isoform gamma-2 (Homo sapiens) (UniProt P78368). In words: Inhibition of human Casein kinase 1 gamma 2 assessed as residual activity at 10 uM relative to control. The essentials: as §2
Sequence of Casein kinase I isoform gamma-2 (Homo sapiens) (P78368 whole entry, looked up, canonical isoform): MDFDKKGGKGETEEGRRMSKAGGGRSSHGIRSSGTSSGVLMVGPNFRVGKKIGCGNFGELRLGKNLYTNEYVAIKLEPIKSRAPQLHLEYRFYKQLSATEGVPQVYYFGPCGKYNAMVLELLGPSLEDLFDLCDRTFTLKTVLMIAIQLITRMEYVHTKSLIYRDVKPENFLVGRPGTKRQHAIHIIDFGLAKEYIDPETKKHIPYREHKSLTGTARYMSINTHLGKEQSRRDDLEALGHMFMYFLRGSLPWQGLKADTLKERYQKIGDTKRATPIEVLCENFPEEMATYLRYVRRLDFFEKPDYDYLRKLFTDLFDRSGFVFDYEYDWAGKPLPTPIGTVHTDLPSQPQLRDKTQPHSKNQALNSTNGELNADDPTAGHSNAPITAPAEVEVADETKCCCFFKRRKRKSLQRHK
In assay [8] the target is Casein kinase I isoform epsilon (Homo sapiens, UniProt P49674). Nature of the assay: Inhibition of human Casein kinase 1 epsilon assessed as residual activity at 10 uM relative to control. The essentials:
as §2

Assay [9] deals with T1, Casein kinase I isoform alpha-like (Homo sapiens) (UniProt Q8N752).
T1 sequence (whole entry): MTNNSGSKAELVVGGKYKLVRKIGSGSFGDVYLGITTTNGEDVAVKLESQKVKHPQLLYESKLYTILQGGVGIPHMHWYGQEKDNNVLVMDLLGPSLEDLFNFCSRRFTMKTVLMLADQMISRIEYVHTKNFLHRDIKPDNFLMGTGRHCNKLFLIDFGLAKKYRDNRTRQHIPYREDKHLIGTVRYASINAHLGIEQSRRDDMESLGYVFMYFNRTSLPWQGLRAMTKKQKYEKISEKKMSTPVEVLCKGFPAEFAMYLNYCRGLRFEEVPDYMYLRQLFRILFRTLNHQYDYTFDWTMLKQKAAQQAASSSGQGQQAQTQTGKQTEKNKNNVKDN
Nature of the assay: Inhibition of human Casein kinase 1 alpha 1-like assessed as residual activity at 10 uM relative to control. The essentials:
as §2

In assay [10] the target is Casein kinase I isoform gamma-3 (Homo sapiens) (UniProt Q9Y6M4). Nature of the assay: Inhibition of human Casein kinase 1 gamma 3 assessed as residual activity at 10 uM relative to control. The essentials: as §2
Sequence of Casein kinase I isoform gamma-3 (Homo sapiens) (Q9Y6M4 whole entry, looked up, canonical isoform): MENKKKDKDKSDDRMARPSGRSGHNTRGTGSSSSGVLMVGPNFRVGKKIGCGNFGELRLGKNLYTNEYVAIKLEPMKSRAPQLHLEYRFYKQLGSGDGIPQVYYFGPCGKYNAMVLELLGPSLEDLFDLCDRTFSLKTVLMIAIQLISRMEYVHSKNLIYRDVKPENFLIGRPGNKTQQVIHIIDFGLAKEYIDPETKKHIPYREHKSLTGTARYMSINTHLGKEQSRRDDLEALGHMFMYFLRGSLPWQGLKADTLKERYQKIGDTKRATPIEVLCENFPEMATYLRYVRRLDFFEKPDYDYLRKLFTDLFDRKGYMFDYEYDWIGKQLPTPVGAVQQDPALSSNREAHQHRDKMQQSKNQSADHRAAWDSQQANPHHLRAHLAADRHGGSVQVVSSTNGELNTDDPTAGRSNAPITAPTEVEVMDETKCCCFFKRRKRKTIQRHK

As a reminder, the GI50 is the concentration at which growth is held to half of that of the control. A low value points to greater sensitivity of the cells.

Sequence of Casein kinase I isoform alpha (Homo sapiens) (P48729 2-337 limits assumed): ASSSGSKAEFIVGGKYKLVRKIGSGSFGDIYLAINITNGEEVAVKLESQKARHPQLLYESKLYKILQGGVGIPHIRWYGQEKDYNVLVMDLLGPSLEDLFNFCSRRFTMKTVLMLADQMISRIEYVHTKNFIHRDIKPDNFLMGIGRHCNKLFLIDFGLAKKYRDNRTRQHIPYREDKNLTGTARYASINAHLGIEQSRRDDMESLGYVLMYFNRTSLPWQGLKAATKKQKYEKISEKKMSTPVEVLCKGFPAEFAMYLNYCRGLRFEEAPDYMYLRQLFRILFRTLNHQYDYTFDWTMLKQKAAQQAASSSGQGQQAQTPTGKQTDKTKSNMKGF
Sequence of Casein kinase II subunit alpha' (Homo sapiens) (P19784 whole entry, looked up): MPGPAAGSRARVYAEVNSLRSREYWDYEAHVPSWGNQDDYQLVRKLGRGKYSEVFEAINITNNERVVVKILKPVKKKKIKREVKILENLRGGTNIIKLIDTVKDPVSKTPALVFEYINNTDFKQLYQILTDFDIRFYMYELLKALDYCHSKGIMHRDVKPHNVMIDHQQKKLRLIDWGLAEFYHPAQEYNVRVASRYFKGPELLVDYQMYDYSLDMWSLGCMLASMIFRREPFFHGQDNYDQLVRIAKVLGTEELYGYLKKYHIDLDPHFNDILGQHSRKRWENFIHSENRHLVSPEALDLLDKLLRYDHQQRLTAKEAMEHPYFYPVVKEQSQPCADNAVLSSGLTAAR
Sequence of Casein kinase I isoform epsilon (P49674 whole entry, looked up, canonical isoform): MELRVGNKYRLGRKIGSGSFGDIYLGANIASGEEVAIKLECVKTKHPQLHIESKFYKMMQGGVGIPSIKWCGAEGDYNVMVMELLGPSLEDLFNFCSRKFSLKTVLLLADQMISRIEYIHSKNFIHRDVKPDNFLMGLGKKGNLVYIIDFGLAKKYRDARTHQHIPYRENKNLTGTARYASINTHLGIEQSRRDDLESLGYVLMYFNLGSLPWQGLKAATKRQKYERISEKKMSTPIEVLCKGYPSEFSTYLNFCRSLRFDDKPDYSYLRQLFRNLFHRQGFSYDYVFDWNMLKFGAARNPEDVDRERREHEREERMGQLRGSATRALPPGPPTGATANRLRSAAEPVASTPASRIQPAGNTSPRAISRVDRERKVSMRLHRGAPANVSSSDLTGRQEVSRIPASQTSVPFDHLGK
Sequence of Casein kinase II subunit alpha (Homo sapiens) (P68400 whole entry, looked up): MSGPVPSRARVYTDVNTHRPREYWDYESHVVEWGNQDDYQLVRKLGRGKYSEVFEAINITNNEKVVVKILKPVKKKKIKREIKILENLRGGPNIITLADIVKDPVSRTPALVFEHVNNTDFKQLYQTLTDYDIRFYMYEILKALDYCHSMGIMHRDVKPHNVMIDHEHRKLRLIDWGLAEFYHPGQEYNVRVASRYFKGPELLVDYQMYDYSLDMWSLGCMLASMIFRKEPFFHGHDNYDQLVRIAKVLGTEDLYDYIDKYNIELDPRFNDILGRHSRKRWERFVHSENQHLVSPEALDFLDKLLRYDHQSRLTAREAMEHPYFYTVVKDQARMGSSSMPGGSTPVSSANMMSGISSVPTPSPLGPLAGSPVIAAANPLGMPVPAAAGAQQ
Sequence of Casein kinase I isoform gamma-1 (Homo sapiens) (Q9HCP0 whole entry, looked up, canonical isoform): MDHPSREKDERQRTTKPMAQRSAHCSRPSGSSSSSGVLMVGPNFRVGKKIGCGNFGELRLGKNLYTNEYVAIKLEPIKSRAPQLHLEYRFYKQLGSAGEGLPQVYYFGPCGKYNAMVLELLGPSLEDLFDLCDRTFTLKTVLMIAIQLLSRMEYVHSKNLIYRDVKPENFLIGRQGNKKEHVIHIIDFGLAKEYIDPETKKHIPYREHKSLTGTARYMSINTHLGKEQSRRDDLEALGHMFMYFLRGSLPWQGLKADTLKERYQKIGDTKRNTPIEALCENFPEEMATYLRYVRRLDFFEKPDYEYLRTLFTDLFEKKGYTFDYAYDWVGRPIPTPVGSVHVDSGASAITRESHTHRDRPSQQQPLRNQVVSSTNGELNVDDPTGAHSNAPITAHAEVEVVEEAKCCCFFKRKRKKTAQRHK

Turning to `CCCCCCCCCCCCCCC[C@@H](O)[C@@H](N)CO` [DIHYDROSPINGOSINE], the GI50 with HeLa turned out to be 15 µM; with T47D it was 22 µM; in the assay on WiDr, 19 µM; in the assay on SW1573, 4.5 µM; in assay [1], 25 µM.
The matching figures for `CCCCCCCCC[C@@H](O)[C@@H](N)C(C)C`: 20 µM, 17 µM, 11 µM, 17 µM and 14 µM.
On the same counts, the results for `CCCCCCCCC[C@@H](O)[C@@H](N)Cc1ccc(O)cc1` are 20 µM, 17 µM, 12 µM, 18 µM and 14 µM.
As for `CCCCCCCCCCCCCCC[C@@H](O)[C@@H](N)C(C)C`, the GI50 in the assay on HeLa was 21 µM; in the assay on T47D it was 18 µM; in the assay on WiDr, 20 µM; in the assay on SW1573, 7.2 µM; in assay [1], 4.9 µM.
In the case of `CCCCCCCCC[C@@H](O)[C@@H](N)CC(C)C`, the GI50 in the assay on HeLa came out at 21 µM; in the assay on T47D it was 11 µM; in the assay on WiDr, 5.9 µM; in the assay on SW1573, 14 µM; in [1] it was 14 µM.
As for `CCCCCCCCCCCCCCC[C@@H](O)[C@H](C)N`, the GI50 came out at 2.6 µM in the assay with HeLa; 0.9 µM with T47D; 0.7 µM in the assay on WiDr; 1.3 µM with SW1573; 2.3 µM in assay [1]. Also, the Activity in assay [2] was 98%; in [3], 98%; in assay [4], 100%; in assay [5] it was 87%; in [6], 100%; in assay [7], 100%. The values for the Activity in assay [8], in [9] and in assay [10] were 60%, 100% and 100%, respectively.
For the compound `CCCCCCCCCCCCCCC[C@@H](O)[C@@H](N)C(C)CC` (single isomer, unassigned), the GI50 in the assay on HeLa is 20 µM; in the assay with T47D it was 17 µM; with WiDr, 13 µM; in the assay on SW1573, 3.4 µM; in assay [1], 2.4 µM.
As to `CCCCCCCCC[C@@H](O)[C@@H](N)Cc1ccccc1`, the GI50 with HeLa worked out at 18 µM; in the assay on T47D it was 17 µM; in the assay with WiDr, 12 µM; in the assay with SW1573, 16 µM; in assay [1] it was 14 µM. Further, the Activity came to 100% in [2]; 100% in [3]; 95% in assay [4]; 70% in assay [5]; 93% in assay [6]; 96% in [7]. Also, the Activity was determined as 27% in assay [8], 88% in [9] and 71% in [10].
For `CCCCCCCCC[C@@H](O)[C@@H](N)C(C)CC` (single isomer, unassigned), the GI50 in the assay on HeLa was determined as 20 µM; with T47D, 14 µM; in the assay with WiDr it was 2.3 µM; in the assay on SW1573, 13 µM; in [1], 13 µM.
For the compound `CCCCCCCCC[C@@H](O)[C@@H](N)[C@@H](C)O`, the GI50 turned out to be 17 µM in the assay with HeLa; 16 µM in the assay on T47D; 14 µM with WiDr; 17 µM with SW1573; 13 µM in assay [1].
With `COc1cc([C@@H]2c3cc4c(cc3[C@@H](O[C@@H]3O[C@@H]5CO[C@@H](C)O[C@H]5[C@H](O)[C@H]3O)[C@H]3COC(=O)[C@H]23)OCO4)cc(OC)c1O` [ETOPOSIDE], the GI50 with HeLa was 2 µM; with T47D it was 15 µM; in the assay with WiDr, 26 µM; in the assay with SW1573, 3 µM; in assay [1], 1.9 µM.
As to `CCCCCCCCCCCCCCC[C@@H](O)[C@@H](N)CC(C)C`, the concentration for 50% growth inhibition (GI50) in the assay on HeLa came to 19 µM; with T47D, 15 µM; in the assay with WiDr it was 4.9 µM; with SW1573 it was 2.8 µM; in assay [1] it was 2.4 µM. The Activity in [2] stood at 100%; in assay [3], 98%; in assay [4], 93%; in assay [5], 84%; in assay [6], 89%; in assay [7] it was 94%. For the same compound, the Activity in [8] turned out to be 48%; in assay [9], 91%; in assay [10], 93%.
Regarding `CCCCCCCCCCCCCCC[C@@H](O)[C@@H](N)Cc1ccccc1`, the GI50 with HeLa is 1.3 µM; in the assay on T47D, 1.8 µM; with WiDr it was 2.3 µM; with SW1573, 2.1 µM; in [1], 2.9 µM.
As for `CCCCCCCCC[C@@H](O)[C@H](C)N`, the GI50 was 9.2 µM in the assay on HeLa; 12 µM in the assay on T47D; 17 µM in the assay with WiDr; 9.5 µM in the assay with SW1573; 6.6 µM in [1].
With `CCCCCCCCCCCCCCC[C@@H](O)[C@@H](N)[C@@H](C)O`, the GI50 in the assay on HeLa is 19 µM; in the assay on T47D, 19 µM; with WiDr, 18 µM; in the assay on SW1573, 17 µM; in assay [1], 21 µM. In addition, the Activity came to 100% in assay [2]; 100% in assay [3]; 100% in assay [4]; 71% in assay [5]; 90% in [6]; 87% in assay [7]. In addition, the Activity in assay [8] is 43%; in assay [9], 100%; in assay [10], 82%.
